Compound activity deposited in PubChem BioAssay by Broad Institute.
T cruzi growth-1 = inhibitors of T. cruzi proliferation; T. cruzi beta-gal in NIH3T3, GalScreen luminescence, 90 h; inhibition, % at 8.34 µM; actives 5.9% (n = 77,000);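 active = mean inhibition above about 93%, with at least 55% of replicates each passing it, limit read from the data, passing the limit was not always enough; inconclusive = only one of those two conditions holds; inactive = neither condition holds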
GASC1 inh = inhibitors of human demethylase GASC-1 KDM4C; inhibition, % at 12.5 µM; Q9H3R0; GST-KDM4C 2-372, H3K9me3 peptide, LANCE TR-FRET; actives 0.15% (n = 96,000); AID 720574;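 active = mean replicate inhibition above about 25%, with at least 55% of replicates also reaching it, limit read from the data, passing the limit was not always enough; inconclusive = only one of those two conditions met; inactive = neither condition met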
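Test system – GST-tagged GASC-1 (JMJD2C) catalytic fragment, aa 2-372 · Medium – HEPES buffer, pH 7.5, plus ascorbate · Reagent – H3K9me3 peptide with Fe(II)/2OG · Compound – one test concentration per compound · Timing – 30 min reaction, 60 min detection, RT · Technique – TR-FRET with Eu antibody and ULight streptavidin, EDTA stop · Read-out basis – inhibition from TR-FRET ratio decrease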
Pf Dd2 inh = P. falciparum Dd2 growth inhibition; SYBR Green, 72 h; hits give low values; AID 1159554; actives 2.3% (n = 94,000); activity change, % at 10 µM; in the data active = activity change below about -80%; inconclusive = no clear call, values can overlap the other calls
IDH1 R132H inh = inhibitors of human IDH1 R132H; actives 0.18% (n = 70,000); IDH1 R132H reductase, diaphorase/resazurin fluorescence, 60 min; O75874; inhibition, % at 10 µM; AID 624101; in the data active = inhibition above about 34%; inconclusive = no clear call, values can overlap the other calls; inactive = below about 11%;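 note: 0% = DMSO and 100% = no enzyme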
Target sequence (O75874 whole entry R132H): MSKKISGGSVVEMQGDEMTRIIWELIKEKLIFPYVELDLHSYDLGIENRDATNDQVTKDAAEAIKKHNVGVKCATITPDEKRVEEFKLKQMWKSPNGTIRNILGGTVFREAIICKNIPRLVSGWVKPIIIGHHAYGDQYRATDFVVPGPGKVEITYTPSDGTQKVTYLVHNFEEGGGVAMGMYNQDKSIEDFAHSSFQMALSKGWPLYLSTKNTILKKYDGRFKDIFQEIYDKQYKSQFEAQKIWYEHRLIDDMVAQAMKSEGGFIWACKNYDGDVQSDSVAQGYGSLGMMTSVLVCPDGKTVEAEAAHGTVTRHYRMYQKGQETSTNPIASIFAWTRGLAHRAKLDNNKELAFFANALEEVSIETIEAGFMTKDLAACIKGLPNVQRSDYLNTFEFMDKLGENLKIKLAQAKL
T cruzi growth-2 = blocks T. cruzi growth in NIH3T3 host cells | shares compounds with T cruzi growth-1 | T. cruzi beta-gal in NIH3T3, GalScreen luminescence, 90 h | inhibition, % at 8.35 µM | actives 72% (n = 5,600);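 active = mean replicate inhibition above about 95% and at least 55% of replicates individually reaching it, limit read from the data; inconclusive = only one of the two criteria is met; inactive = neither criterion is met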
T cruzi growth-3 = inhibitors of T. cruzi proliferation | T. cruzi beta-gal in NIH3T3, GalScreen luminescence, 90 h | shares compounds with T cruzi growth-1 | inhibition, % at 2.09 µM | actives 21% (n = 5,600);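 active = mean inhibition above about 95%, with at least 55% of replicates also reaching it, limit read from the data; inconclusive = meets just one of the two conditions; inactive = meets neither condition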;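 note: plate controls were neutral control median for no effect and positive control median for full effect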
3T3 cytotox = cytotoxicity in mouse NIH/3T3 fibroblasts | shares compounds with T cruzi growth-1 | NIH/3T3 viability, CellTiter-Glo ATP luminescence, 90 h | cytotoxicity (signal decrease), % at 8.35 µM | actives 14% (n = 5,600) | AID 651742;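 active = mean signal decrease across replicates above about 35% based on untreated-well scatter, with enough replicates individually passing, limit read from the data; inconclusive = no rule stated though some were filed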;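 note: 0% = median of neutral control wells and 100% = median of positive control wells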
3T3 cytotox 2 = NIH/3T3 (mouse) viability loss | actives 56% (n = 5,600) | NIH/3T3 viability, CellTiter-Glo ATP luminescence, 90 h | inhibition, % at 24.9 µM | shares compounds with T cruzi growth-1;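 active = mean loss of cell viability signal at or above a set limit, and enough replicates individually reaching it; inconclusive = meets only the mean limit or only the replicate share; inactive = meets neither condition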;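 note: 0% = median of neutral control wells and 100% = median of positive control wells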
* = called active by the depositor; ? = inconclusive; . = not tested or not shown. Only some compounds are listed: those with a hit (about 5.8% of all), similar ones and a draw of the others.

SMILES	T cruzi growth-1	GASC1 inh	Pf Dd2 inh	IDH1 R132H inh	T cruzi growth-2	T cruzi growth-3	3T3 cytotox	3T3 cytotox 2
CC(=O)N1CCCCN2[C@H](CO)[C@H](c3ccc(-c4ccc(C)cc4)cc3)[C@@H]2C1	117*	0	10	.	98*	16	44*	34*
C[C@H](CO)N1C[C@H](C)[C@@H](CN(C)S(=O)(=O)c2ccc(Cl)cc2)OCCCC[C@H](C)Oc2ccc(NC(=O)C3CCCCC3)cc2C1=O	107*	-1	-67	.	104*	46	-22	-4
C[C@@H]1CN([C@H](C)CO)C(=O)c2c(c3ccccc3n2C)-c2ccccc2CO[C@@H]1CN(C)C	?	0	-21	-1	-16	-10	-18	1
O=C(NC1CCCC1)N1CCCCN2[C@H](CO)[C@H](c3ccc(/C=C/c4ccccc4)cc3)[C@@H]2C1	114*	0	29	.	95*	100*	16	103*
C/C=C/c1ccc([C@@H]2[C@H]3CN(Cc4ccc(C(=O)OC)cc4)CC(=O)N3[C@H]2CO)cc1	.	2	-14	.	.	.	.	.
C[C@H]1CN([C@@H](C)CO)S(=O)(=O)c2ccc(C3=CCCCC3)cc2O[C@H]1CN(C)C(=O)C1CCCCC1	123*	-2	-47	.	104*	91	-15	107*
Cc1ccc(S(=O)(=O)Nc2ccc3c(c2)C(=O)N([C@@H](C)CO)C[C@H](C)[C@@H](CN(C)S(C)(=O)=O)OCCCC[C@@H](C)O3)cc1	27	1	-10	-6	.	.	.	.
COc1cccc(-c2ccc([C@@H]3[C@@H](CO)N4CCCCN(S(=O)(=O)c5cccs5)C[C@@H]34)cc2)c1	97*	-2	35	.	60	-3	21	25*
O=S(=O)(c1ccc(F)cc1)N1CCCCN2[C@@H](CO)[C@@H](c3ccc(-c4ccccc4F)cc3)[C@@H]2C1	81	.	-63	.	.	.	.	.
CCS(=O)(=O)N1[C@H](CO)[C@@H](c2ccc(C#Cc3ccccc3F)cc2)[C@@H]1C#N	?	-1	-63	.	107*	109*	-1	5
O=C(Nc1ccccc1F)N[C@@H]1CC[C@@H](CCNC(=O)C2CCCCC2)O[C@H]1CO	28	0	-4	0	.	.	.	.
CC(=O)N1CCCCN2[C@H](CO)[C@@H](c3ccc(C#Cc4ccccc4F)cc3)[C@@H]2C1	113*	0	-24	.	108*	40	36*	101*
C[C@@H]1CCCCO[C@@H](CN(C)Cc2ccncc2)[C@H](C)CN([C@H](C)CO)C(=O)c2cc(NS(C)(=O)=O)ccc2O1	102*	2	32	5	-25	-13	8	12
CC(C)C#Cc1ccc([C@@H]2[C@H](CO)N3CCCCN(S(=O)(=O)Cc4ccccc4)C[C@@H]23)cc1	102*	-1	-63	.	104*	72	47*	105*
C[C@H](CO)N1C[C@H](C)[C@@H](CN(C)C(=O)Nc2ccc(F)cc2)OCCCC[C@H](C)Oc2ccc(NC(=O)Nc3ccccc3)cc2C1=O	114*	-1	16	-3	110*	31	-1	-15
C[C@@H]1CN([C@H](C)CO)S(=O)(=O)c2ccc(C#CCN(C)C)cc2O[C@H]1CN(C)Cc1ccc(F)cc1	115*	15	-70	-4	?	91	57*	107*
CCS(=O)(=O)N1CC2(C1)CN(S(=O)(=O)c1ccc(C)cc1)[C@H](CO)c1[nH]c3cc(OC)ccc3c12	.	0	-40	.	.	.	.	.
C[C@@H]1CN([C@H](C)CO)C(=O)c2cc(NC(=O)Nc3ccc(F)cc3)ccc2O[C@@H]1CN(C)Cc1ccc(-c2ccccc2)cc1	?	1	7	0	95*	89	111*	106*
CC(C)CC#Cc1ccc2c(c1)O[C@H](CN(C)C(=O)NC1CCCC1)[C@H](C)CN([C@@H](C)CO)S2(=O)=O	120*	0	10	4	110*	79	20	81*
Cc1noc(C)c1NC(=O)Nc1ccc2c(c1)C(=O)N([C@H](C)CO)C[C@@H](C)[C@@H](CN(C)Cc1ccc3c(c1)OCO3)OCCCC[C@@H](C)O2	-101	-2	-37	0	.	.	.	.
COc1ccccc1OCC(=O)Nc1cc(-c2nc3ccccc3[nH]2)ccc1C	.	.	.	0	.	.	.	.
COc1ccccc1NC(=O)N1C[C@H](O)COC[C@H]2O[C@H](CC(=O)NCCc3ccncc3)CC[C@@H]21	?	-1	.	.	36	-3	-1	-1
CC(C)CC#Cc1cnc2c(c1)C(=O)N([C@@H](C)CO)C[C@@H](C)[C@H](CN(C)C(=O)C1CCCCC1)O2	?	0	-53	-2	?	32	-10	81*
Cc1ccccc1-c1ccc(C2[C@@H]3CN(C(=O)Cc4ccccc4)C[C@H]2N3)cc1 (stereo partly specified)	.	-1	-50	.	.	.	.	.
C[C@@H]1CN([C@H](C)CO)C(=O)c2cccc(NC(=O)c3ccncc3)c2O[C@@H]1CN(C)Cc1ccc(C(=O)O)cc1	22	-2	18	2	.	.	.	.
SMILES	T cruzi growth-1	GASC1 inh	Pf Dd2 inh	IDH1 R132H inh	T cruzi growth-2	T cruzi growth-3	3T3 cytotox	3T3 cytotox 2
C[C@H]1CN([C@@H](C)CO)C(=O)c2cccc(NC(=O)c3ccncc3)c2O[C@@H]1CN(C)Cc1ccc2c(c1)OCO2	100*	7	-4	4	91	87	-17	1
C[C@H]1CN([C@@H](C)CO)C(=O)c2cc(NC(=O)Nc3ccc(C(F)(F)F)cc3)ccc2O[C@H]1CN(C)Cc1ccc(-c2ccccc2)cc1	118*	0	8	0	106*	?	29	104*
C[C@H](O)C#Cc1ccc2c(c1)O[C@@H](CN(C)Cc1ccncc1)[C@H](C)CN([C@H](C)CO)S2(=O)=O	113*	1	-42	1	100*	73	30	39*
C[C@@H]1CN([C@@H](C)CO)S(=O)(=O)c2ccc(C#CC3CC3)cc2O[C@H]1CN(C)C(=O)CN(C)C	-11	-1	-33	-1	.	.	.	.
CNC[C@@H]1OCCCC[C@@H](C)Oc2ccc(NC(=O)CCCN(C)C)cc2C(=O)N([C@H](C)CO)C[C@@H]1C	4	1	20	.	.	.	.	.
C[C@H](CO)N1C[C@H](C)[C@@H](CN(C)C(=O)Cc2ccncc2)Oc2ncc(C#Cc3ccccc3F)cc2C1=O	?	1	-77	.	112*	63	18	?
